Test results: ChEMBL document CHEMBL3861983, “Synthesis and biological evaluation of the codrug of Leonurine and Aspirin as cardioprotective agents” (Bioorg Med Chem Lett, 2016)
Activity calls are given as the source filed them.

Experiments:
Assay type in all cases: functional, cell-based
H9c2 [1] = assay: Cardioprotective activity against hypoxia-induced cytotoxicity in rat H9c2 cells assessed as increase in cell viability at 0.1 uM preincubated for 8 hrs followed by H2O2 addition for 2 hrs by MTT assay
Method in brief: (§1)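 H9c2 cells were pretreated with compound for 8 h, then exposed to H2O2 (40 mM) in culture medium for 2 h. Viability was read by MTT at 0.1, 1, 10 and 100 μM, relative to untreated control and H2O2-only model groups. Values are mean ± SEM of more than three independent experiments.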

[2] = Cardioprotective activity against hypoxia-induced oxidative stress mediated inflammation in rat H9c2 cells assessed as suppression of IL-6 in supernatant at 0.1 uM preincubated for 8 hrs followed by H2O2 addition for 2 hrs by ELISA
Method in brief: (§2)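 TNF-α, IL-6 and IL-1β in the culture supernatant were quantified with ELISA kits. H9c2 cells were pretreated with compound for 8 h, then given 2 h H2O2 (40 mM). Values are mean ± SEM of more than three independent experiments, versus the H2O2 model group.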

[3] = Cardioprotective activity against hypoxia-induced apoptosis in rat H9c2 cells assessed as increase in Bcl-2 expression at 0.1 uM preincubated for 8 hrs followed by H2O2 addition for 2 hrs by Western blotting analysis
Method in brief: (§3)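 Bax and Bcl-2 protein expression was measured in H9c2 cells pretreated with compound for 8 h, then injured with H2O2 (40 mM) for 2 h. Levels were compared with control and H2O2 model groups. Values are mean ± SEM of more than three independent experiments.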

[4] = Cardioprotective activity against hypoxia-induced oxidative stress in rat H9c2 cells assessed as antioxidant activity by measuring increase in catalase activity at 0.1 uM preincubated for 8 hrs followed by H2O2 addition for 2 hrs by spectrophotometry
Method in brief: (§4)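 H9c2 cells were pretreated with compound for 8 h, then given H2O2 (40 mM) in medium for 2 h. Measured read-outs were LDH leakage into the culture supernatant, MDA level, and SOD and catalase activities. Values are mean ± SEM of more than three independent experiments, versus model and control groups.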

[5] = Cardioprotective activity against hypoxia-induced oxidative stress in rat H9c2 cells assessed as antioxidant activity by measuring increase in SOD activity at 0.1 uM preincubated for 8 hrs followed by H2O2 addition for 2 hrs by spectrophotometry; method in brief: as §4
[6] = Cardioprotective activity against hypoxia-induced apoptosis in rat H9c2 cells assessed as reduction in total apoptotic cells at 0.1 uM preincubated for 8 hrs followed by H2O2 addition for 2 hrs by Annexin-V FITC/propidium iodide staining based flow cytometry
Method in brief: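 After 8 h compound pretreatment, H9c2 cells got a 2 h H2O2 (40 mM) insult. They were stained with Annexin V-FITC/PI and analysed by flow cytometry, counting total apoptotic cells including necrotic cells. Values are mean ± SEM of more than three independent experiments, versus model and control groups.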

[7] = Cardioprotective activity against hypoxia-induced oxidative stress in rat H9c2 cells assessed as antioxidant activity by measuring reduction in MDA levels at 0.1 uM preincubated for 8 hrs followed by H2O2 addition for 2 hrs by spectrophotometry; method in brief: as §4
[8] = Cardioprotective activity against hypoxia-induced apoptosis in rat H9c2 cells assessed as reduction in Bax expression at 0.1 uM preincubated for 8 hrs followed by H2O2 addition for 2 hrs by Western blotting analysis; method in brief: as §3
[9] = Cardioprotective activity against hypoxia-induced oxidative stress mediated inflammation in rat H9c2 cells assessed as suppression of IL-1beta in supernatant at 0.1 uM preincubated for 8 hrs followed by H2O2 addition for 2 hrs by ELISA; method in brief: as §2
[10] = Cardioprotective activity against hypoxia-induced oxidative stress in rat H9c2 cells assessed as antioxidant activity by measuring reduction in LDH leakage in supernatant at 0.1 uM preincubated for 8 hrs followed by H2O2 addition for 2 hrs by spectrophotometry; method in brief: as §4
[11] = Cardioprotective activity against hypoxia-induced oxidative stress mediated inflammation in rat H9c2 cells assessed as suppression of TNF-alpha in supernatant at 0.1 uM preincubated for 8 hrs followed by H2O2 addition for 2 hrs by ELISA; method in brief: as §2
H9c2 [12] = assay: Increase in No level in rat H9c2 cells at 0.1 uM preincubated for 8 hrs followed by H2O2 addition for 2 hrs by ELISA
Method in brief: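 NO concentration was measured in the culture supernatant of H9c2 cells. Cells were pretreated with compound for 8 h before 2 h H2O2 (40 mM) exposure. Values are mean ± SEM of more than three independent experiments, versus the model group.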

[13] = Cardioprotective activity against hypoxia-induced oxidative stress mediated inflammation in rat H9c2 cells assessed as suppression of TNF-alpha in supernatant at 1 uM preincubated for 8 hrs followed by H2O2 addition for 2 hrs by ELISA; method in brief: as §2
[14] = Cardioprotective activity against hypoxia-induced oxidative stress in rat H9c2 cells assessed as reduction in MDA levels at 1 uM preincubated for 8 hrs followed by H2O2 addition for 2 hrs in presence of aspirin by spectrophotometry; method in brief: as §4
[15] = Cardioprotective activity against hypoxia-induced oxidative stress in rat H9c2 cells assessed as antioxidant activity by measuring increase in SOD activity at 1 uM preincubated for 8 hrs followed by H2O2 addition for 2 hrs in presence of aspirin by spectrophotometry; method in brief: as §4
[16] = Cardioprotective activity against hypoxia-induced oxidative stress in rat H9c2 cells assessed as antioxidant activity by measuring increase in SOD activity at 1 uM preincubated for 8 hrs followed by H2O2 addition for 2 hrs by spectrophotometry; method in brief: as §4
[17] = Cardioprotective activity against hypoxia-induced oxidative stress in rat H9c2 cells assessed as antioxidant activity by measuring increase in catalase activity at 1 uM preincubated for 8 hrs followed by H2O2 addition for 2 hrs by spectrophotometry; method in brief: as §4
[18] = Cardioprotective activity against hypoxia-induced oxidative stress mediated inflammation in rat H9c2 cells assessed as suppression of IL-6 in supernatant at 1 uM preincubated for 8 hrs followed by H2O2 addition for 2 hrs in presence of aspirin by ELISA; method in brief: as §2
[19] = Cardioprotective activity against hypoxia-induced oxidative stress mediated inflammation in rat H9c2 cells assessed as suppression of IL-1beta in supernatant at 1 uM preincubated for 8 hrs followed by H2O2 addition for 2 hrs in presence of aspirin by ELISA; method in brief: as §2
[20] = Cardioprotective activity against hypoxia-induced oxidative stress mediated inflammation in rat H9c2 cells assessed as suppression of IL-6 in supernatant at 1 uM preincubated for 8 hrs followed by H2O2 addition for 2 hrs by ELISA; method in brief: as §2
[21] = Cardioprotective activity against hypoxia-induced oxidative stress in rat H9c2 cells assessed as antioxidant activity by measuring reduction in MDA levels at 1 uM preincubated for 8 hrs followed by H2O2 addition for 2 hrs by spectrophotometry; method in brief: as §4
[22] = Cardioprotective activity against hypoxia-induced oxidative stress mediated inflammation in rat H9c2 cells assessed as suppression of IL-1beta in supernatant at 1 uM preincubated for 8 hrs followed by H2O2 addition for 2 hrs by ELISA; method in brief: as §2
H9c2 [23] = assay: Cardioprotective activity against hypoxia-induced cytotoxicity in rat H9c2 cells assessed as increase in cell viability at 1 uM preincubated for 8 hrs followed by H2O2 addition for 2 hrs by MTT assay; method in brief: as §1
[24] = Cardioprotective activity against hypoxia-induced oxidative stress mediated inflammation in rat H9c2 cells assessed as suppression of TNF-alpha in supernatant at 1 uM preincubated for 8 hrs followed by H2O2 addition for 2 hrs in presence of aspirin by ELISA; method in brief: as §2
H9c2 [25] = assay: Cardioprotective activity against hypoxia-induced cytotoxicity in rat H9c2 cells assessed as increase in cell viability at 0.1 to 100 uM preincubated for 8 hrs followed by H2O2 addition for 2 hrs by MTT assay; method in brief: as §1
[26] = Cardioprotective activity against hypoxia-induced oxidative stress in rat H9c2 cells assessed as antioxidant activity by measuring increase in SOD activity at 1 uM preincubated for 8 hrs followed by H2O2 addition for 2 hrs in presence of leonurine by spectrophotometry; method in brief: as §4
[27] = Cardioprotective activity against hypoxia-induced oxidative stress mediated inflammation in rat H9c2 cells assessed as suppression of IL-1beta in supernatant at 1 uM preincubated for 8 hrs followed by H2O2 addition for 2 hrs in presence of leonurine by ELISA; method in brief: as §2
[28] = Cardioprotective activity against hypoxia-induced oxidative stress mediated inflammation in rat H9c2 cells assessed as suppression of IL-6 in supernatant at 1 uM preincubated for 8 hrs followed by H2O2 addition for 2 hrs in presence of leonurine by ELISA; method in brief: as §2
[29] = Cardioprotective activity against hypoxia-induced oxidative stress mediated inflammation in rat H9c2 cells assessed as suppression of TNF-alpha in supernatant at 1 uM preincubated for 8 hrs followed by H2O2 addition for 2 hrs in presence of leonurine by ELISA; method in brief: as §2
[30] = Cardioprotective activity against hypoxia-induced oxidative stress in rat H9c2 cells assessed as reduction in MDA levels at 1 uM preincubated for 8 hrs followed by H2O2 addition for 2 hrs in presence of leonurine by spectrophotometry; method in brief: as §4

Measured: Activity

COc1cc(C(=O)OCCCCNC(=N)N)cc(OC)c1OC(=O)CCNC(=O)c1ccccc1OC(C)=O
active: H9c2 [1] | [2] | [3] | [4] | [5] | [6] | [7] | [8] | [9] | [10] | [11] | H9c2 [12]

COc1cc(C(=O)OCCCCNC(=N)N)cc(OC)c1O
active: [13] | [14] | [15] | [16] | [17] | [18] | [19] | [20] | [21] | [22] | H9c2 [23] | [24]

COc1cc(C(=O)OCCCCNC(=N)N)cc(OC)c1OC(=O)CCNC(=O)c1ccccc1O
active: H9c2 [25]

CC(=O)Oc1ccccc1C(=O)O
active: [13] | [26] | [27] | [28] | [16] | [17] | [29] | [30] | [20] | [21] | [22] | H9c2 [23]
